# Calls of active or inactive are those of the source. The calls are words filed in the database; no cut-off is given here.
# Assays:
# [1] = target: T1, NPC intracellular cholesterol transporter 1 (Mus musculus) (UniProt O35604); assay: Inhibition of mouse NPC1 interaction to Ebola virus GP expressed in LE/LY membrane of CHO cells by immunoblotting; format: cell-based
# T1 sequence (whole entry): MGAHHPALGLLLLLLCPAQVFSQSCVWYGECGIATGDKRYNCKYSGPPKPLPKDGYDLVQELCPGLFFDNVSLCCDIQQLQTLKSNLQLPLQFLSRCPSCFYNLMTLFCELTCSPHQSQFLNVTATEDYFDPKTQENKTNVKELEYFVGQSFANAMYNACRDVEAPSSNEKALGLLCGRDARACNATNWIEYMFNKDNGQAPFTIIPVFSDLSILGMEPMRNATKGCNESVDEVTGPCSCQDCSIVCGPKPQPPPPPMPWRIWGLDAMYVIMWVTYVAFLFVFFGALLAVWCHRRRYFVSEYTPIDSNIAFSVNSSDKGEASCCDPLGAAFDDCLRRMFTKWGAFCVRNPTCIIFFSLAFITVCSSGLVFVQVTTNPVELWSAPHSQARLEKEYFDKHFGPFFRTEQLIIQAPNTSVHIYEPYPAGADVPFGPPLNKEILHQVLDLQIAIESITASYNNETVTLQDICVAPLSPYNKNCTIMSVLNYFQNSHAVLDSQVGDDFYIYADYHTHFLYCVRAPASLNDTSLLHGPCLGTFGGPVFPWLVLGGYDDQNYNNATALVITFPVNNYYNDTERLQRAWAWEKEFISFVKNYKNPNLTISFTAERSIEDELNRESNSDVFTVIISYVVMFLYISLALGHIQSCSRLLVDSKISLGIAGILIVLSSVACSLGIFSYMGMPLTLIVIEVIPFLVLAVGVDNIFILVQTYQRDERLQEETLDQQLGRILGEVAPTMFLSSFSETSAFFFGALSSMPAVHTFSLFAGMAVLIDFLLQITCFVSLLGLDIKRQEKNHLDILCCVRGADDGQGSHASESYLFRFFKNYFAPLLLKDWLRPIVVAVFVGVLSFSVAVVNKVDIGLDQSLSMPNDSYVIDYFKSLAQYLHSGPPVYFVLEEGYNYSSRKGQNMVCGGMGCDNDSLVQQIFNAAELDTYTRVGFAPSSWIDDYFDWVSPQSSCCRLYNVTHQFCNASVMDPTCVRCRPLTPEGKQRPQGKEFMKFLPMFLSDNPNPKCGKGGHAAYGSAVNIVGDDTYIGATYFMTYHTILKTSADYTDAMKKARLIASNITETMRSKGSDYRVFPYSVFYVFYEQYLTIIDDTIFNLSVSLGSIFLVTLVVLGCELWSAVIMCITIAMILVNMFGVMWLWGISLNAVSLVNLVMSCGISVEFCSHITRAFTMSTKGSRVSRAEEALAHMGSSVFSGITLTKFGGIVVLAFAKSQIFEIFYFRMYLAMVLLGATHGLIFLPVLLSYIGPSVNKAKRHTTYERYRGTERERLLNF
# Procedure, shortened: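 Late endosome/lysosome membranes from NPC1-null CHO cells, or the same cells stably expressing mouse NPC1, were immobilized on ELISA plates. They were incubated with protease-cleaved Ebola GP in the presence of test compound at specified concentrations. After washing off unbound GP, membranes were solubilized in NP40 and bound GP was detected by GP1-antibody immunoblot. Results are representative of six experiments.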
# [2] = target: T2, NPC intracellular cholesterol transporter 1 (Homo sapiens) (UniProt O15118); assay: Binding affinity to human NPC1 expressed in LE/LY membrane of CHO cells at 25 uM by immunoblotting; format: cell membranes
# T2 sequence (whole entry): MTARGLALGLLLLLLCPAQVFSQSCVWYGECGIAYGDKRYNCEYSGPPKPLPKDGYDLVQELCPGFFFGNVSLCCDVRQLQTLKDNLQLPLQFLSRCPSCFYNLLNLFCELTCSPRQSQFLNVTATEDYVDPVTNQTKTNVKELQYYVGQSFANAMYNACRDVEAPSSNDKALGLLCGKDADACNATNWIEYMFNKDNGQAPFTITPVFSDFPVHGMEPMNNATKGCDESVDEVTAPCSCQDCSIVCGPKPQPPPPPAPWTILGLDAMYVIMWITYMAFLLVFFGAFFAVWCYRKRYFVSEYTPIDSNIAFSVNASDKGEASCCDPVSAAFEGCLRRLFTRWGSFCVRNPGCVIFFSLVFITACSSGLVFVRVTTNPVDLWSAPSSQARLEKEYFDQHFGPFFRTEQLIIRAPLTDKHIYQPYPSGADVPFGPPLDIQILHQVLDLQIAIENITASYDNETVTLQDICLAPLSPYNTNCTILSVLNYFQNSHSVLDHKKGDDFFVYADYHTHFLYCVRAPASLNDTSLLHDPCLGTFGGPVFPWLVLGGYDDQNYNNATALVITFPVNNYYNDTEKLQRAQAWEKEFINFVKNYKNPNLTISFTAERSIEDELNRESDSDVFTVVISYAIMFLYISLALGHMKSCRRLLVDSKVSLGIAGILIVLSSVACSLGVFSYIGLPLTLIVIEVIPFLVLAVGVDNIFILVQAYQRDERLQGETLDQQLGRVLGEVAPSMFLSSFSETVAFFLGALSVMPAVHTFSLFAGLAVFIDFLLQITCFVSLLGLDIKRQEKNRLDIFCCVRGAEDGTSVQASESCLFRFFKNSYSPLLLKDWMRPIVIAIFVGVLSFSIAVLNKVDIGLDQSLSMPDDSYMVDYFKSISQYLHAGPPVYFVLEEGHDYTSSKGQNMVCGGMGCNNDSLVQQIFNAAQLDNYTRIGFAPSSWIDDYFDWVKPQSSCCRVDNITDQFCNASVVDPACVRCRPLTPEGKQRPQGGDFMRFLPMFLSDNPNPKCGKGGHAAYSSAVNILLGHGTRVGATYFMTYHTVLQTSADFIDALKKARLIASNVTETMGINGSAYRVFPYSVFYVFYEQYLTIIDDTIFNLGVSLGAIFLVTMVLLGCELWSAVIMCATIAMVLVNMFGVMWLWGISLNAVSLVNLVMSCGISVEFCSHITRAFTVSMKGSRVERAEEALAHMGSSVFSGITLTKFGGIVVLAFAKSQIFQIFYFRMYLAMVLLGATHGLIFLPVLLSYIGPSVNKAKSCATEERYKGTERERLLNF
# Procedure, shortened: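 Purified late endosome/lysosome membranes came from NPC1-null CHO cells and CHO cells overexpressing human NPC1. […] Cross-linked proteins were click-labelled with Alexa Fluor 488 azide and detected by anti-Alexa 488 immunoblot. NPC1 was confirmed by anti-NPC1 immunoprecipitation and immunoblot.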
# Lassa virus = assay: Antiviral activity against Lassa virus by cell based luciferase reporter gene assay; format: functional, organism-based; conditions: Mammarenavirus lassaense
# [3] = system: Vesicular stomatitis virus; assay: Antiviral activity against Vesicular stomatitis virus by cell based luciferase reporter gene assay; format: functional, organism-based
# Ebolavirus = assay: Antiviral activity against Ebola virus by cell based luciferase reporter gene assay; format: functional, Ebola virus sp.; conditions: Orthoebolavirus
Structure (SMILES),inhibition [1],Activity [2],inhibition (Lassa virus),inhibition [3],IC50 (Ebolavirus) [nM]
C#Cc1ccc(COc2ccc(N=[N+]=[N-])cc2CN2CCN(C(=O)CNC(=O)CC34CC5CC(CC(C5)C3)C4)CC2)cc1,Active,Active,–,–,–
COC(=O)c1ccc(COc2ccccc2CN2CCN(C(=O)CNC(=O)CC34CC5CC(CC(C5)C3)C4)CC2)cc1,Active,–,inactive,inactive,20
